The source made the active and inactive calls. The rule behind the calls is not given here.
What was measured:
[1] = system: A549; assay: Cytotoxicity against human A549 cells at 25 ug/ml by MTT assay; assay type: functional
Outline: (§1)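 A549 cells (NCIS Pune) grown in DMEM with 10% FBS, 2 mM L-glutamine, penicillin/streptomycin, pH 7.2. 5 × 10^5 cells were seeded with compound at 100, 50 or 25 per mL and kept at 37 °C, 5% CO2. MTT (1 mg/mL, 4 h) was added, formazan dissolved in DMSO and read at 540 nm. IC50 is the mean of three replicate experiments; Duncan test at P = 0.05.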

[2] = system: A549; assay: Cytotoxicity against human A549 cells at 50 ug/ml by MTT assay; assay type: functional; outline: as §1
[3] = system: A549; assay: Cytotoxicity against human A549 cells by MTT assay; assay type: functional, cell-based; outline: as §1
[4] = system: A549; assay: Cytotoxicity against human A549 cells at 100 ug/ml by MTT assay; assay type: functional; outline: as §1
[5] = system: A549; assay: Cytotoxicity against human A549 cells assessed as growth inhibition at 25 ug/ml after 24 hrs by agarose gel electrophoresis; assay type: functional, cell-based
Outline: (§2)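 A549 cells were exposed to compound for 24 h. 1 × 10^6 cells were pelleted, PBS-washed and lysed at 4 °C for 15 min in 10 mM Tris-HCl pH 7.4 with 10 mM EDTA and 0.5% Triton X-100. Supernatant was treated with proteinase K (60 °C, 60 min) then RNase A (37 °C, 60 min). DNA was isopropanol/NaCl precipitated overnight and run on a 2% agarose gel.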

[6] = system: A549; assay: Induction of apoptosis in human A549 cells assessed as DNA fragmentation at 25 ug/ml after 24 hrs by agarose gel electrophoresis; assay type: functional, cell-based; outline: as §2
[7] = system: A549; assay: Induction of apoptosis in human A549 cells at 25 ug/ml after 24 hrs by propidium iodide/FITC staining-based confocal laser scanning microscopy; assay type: functional, cell-based
Outline: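 Cells were exposed to compound or untreated for 24 h, washed twice in 0.01 M PBS and suspended in binding buffer. They were stained with FITC and PI for 30 min at 4 °C in the dark, pelleted and smeared. Fluorescence was viewed at once by confocal laser scanning microscopy at 400× magnification.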

SMILES | inhibition at 25 µg/mL [1] | inhibition at 50 µg/mL [2] | Activity [3] | inhibition at 100 µg/mL [4] | growth inhibition (GI) [5] | Activity [6] | Activity [7]
CN1C[C@H](c2ncc[nH]2)[C@@](C#N)(C(=O)c2c[nH]c3ccccc23)[C@@]12C(=O)Nc1ccccc12 | 3.1% | 6.3% | Dose-dependent effect | 23.2% | – | – | –
COc1ccc2[nH]cc(C(=O)[C@]3(C#N)[C@@H](c4ncc[nH]4)C4CSCN4[C@]34C(=O)N(C)c3ccccc34)c2c1 (some centres undefined) | 52.9% | 68.5% | Dose-dependent effect | 80.1% | – | – | –
CN1C[C@H](c2ncc[nH]2)[C@@](C#N)(C(=O)c2c[nH]c3ccccc23)[C@@]12C(=O)Nc1ccc(Cl)cc12 | 6.9% | 30.9% | Dose-dependent effect | 51.5% | – | – | –
COc1ccc2[nH]cc(C(=O)[C@]3(C#N)[C@@H](c4ncc[nH]4)CN(C)[C@]34C(=O)Nc3ccc(Cl)cc34)c2c1 | 4.7% | 15.2% | Dose-dependent effect | 23% | – | – | –
COc1ccc2[nH]cc(C(=O)[C@]3(C#N)[C@@H](c4ncc[nH]4)CN(C)[C@]34C(=O)Nc3ccc(I)cc34)c2c1 | 3.7% | 22.2% | Dose-dependent effect | 50.2% | – | – | –
N#C[C@@]1(C(=O)c2c[nH]c3ccccc23)[C@@H](c2ncc[nH]2)C2CSCN2[C@]12C(=O)Nc1ccc([N+](=O)[O-])cc12 (some centres undefined) | 28% | 63.4% | Dose-dependent effect | 76.8% | – | – | –
COc1ccc2[nH]cc(C(=O)[C@]3(C#N)[C@@H](c4ncc[nH]4)CN(C)[C@]34C(=O)N(C)c3ccccc34)c2c1 | 66.3% | 79.2% | Dose-dependent effect | 85% | – | – | –
N#C[C@@]1(C(=O)c2c[nH]c3ccccc23)[C@@H](c2ncc[nH]2)C2CSCN2[C@]12C(=O)Nc1ccccc12 (some centres undefined) | 59.9% | 79.3% | Dose-dependent effect | 85.6% | Active | Active | –
N#C[C@@]1(C(=O)c2c[nH]c3ccccc23)[C@@H](c2ncc[nH]2)C2CSCN2[C@]12C(=O)Nc1ccc(F)cc12 (some centres undefined) | 15.5% | 33.5% | Dose-dependent effect | 66.2% | – | – | –
Cc1ccc2c(c1)[C@]1(C(=O)N2)N(C)C[C@H](c2ncc[nH]2)[C@@]1(C#N)C(=O)c1c[nH]c2ccccc12 | 26.7% | 53.5% | Dose-dependent effect | 77.3% | Active | Active | –
COc1ccc2[nH]cc(C(=O)[C@]3(C#N)[C@@H](c4ncc[nH]4)C4CSCN4[C@]34C(=O)Nc3ccc([N+](=O)[O-])cc34)c2c1 (some centres undefined) | 3.3% | 5.1% | Dose-dependent effect | 9% | – | – | –
CN1C[C@H](c2ncc[nH]2)[C@@](C#N)(C(=O)c2c[nH]c3ccccc23)[C@@]12C(=O)Nc1ccc(I)cc12 | 5.9% | 6.8% | Dose-dependent effect | 14.9% | – | – | –
COc1ccc2[nH]cc(C(=O)[C@]3(C#N)[C@@H](c4ncc[nH]4)CN(C)[C@]34C(=O)Nc3ccc(F)cc34)c2c1 | 9.9% | 35.6% | Dose-dependent effect | 66.2% | – | – | –
Cc1ccc2c(c1)[C@]1(C(=O)N2)N2CSCC2[C@H](c2ncc[nH]2)[C@@]1(C#N)C(=O)c1c[nH]c2ccccc12 (some centres undefined) | 66.3% | 75.8% | Dose-dependent effect | 84.3% | Active | Active | –
COc1ccc2[nH]cc(C(=O)[C@]3(C#N)[C@@H](c4ncc[nH]4)CN(C)[C@]34C(=O)Nc3ccc([N+](=O)[O-])cc34)c2c1 | 3% | 4.3% | Dose-dependent effect | 6.8% | – | – | –
COc1ccc2[nH]cc(C(=O)[C@]3(C#N)[C@@H](c4ncc[nH]4)C4CSCN4[C@]34C(=O)Nc3ccccc34)c2c1 (some centres undefined) | 54.4% | 72.1% | Dose-dependent effect | 83.3% | Active | Active | –
COc1ccc2[nH]cc(C(=O)[C@]3(C#N)[C@@H](c4ncc[nH]4)CN(C)[C@]34C(=O)Nc3ccc(Br)cc34)c2c1 | 5.1% | 9.9% | Dose-dependent effect | 13.4% | – | – | –
N#C[C@@]1(C(=O)c2c[nH]c3ccccc23)[C@@H](c2ncc[nH]2)C2CSCN2[C@]12C(=O)Nc1ccc(I)cc12 (some centres undefined) | 24.5% | 56.3% | Dose-dependent effect | 69% | – | – | –
COc1ccc2[nH]cc(C(=O)[C@]3(C#N)[C@@H](c4ncc[nH]4)C4CSCN4[C@]34C(=O)Nc3ccc(Br)cc34)c2c1 (some centres undefined) | 36.2% | 68.4% | Dose-dependent effect | 82.7% | – | – | –
CN1C(=O)[C@@]2(c3ccccc31)N1CSCC1[C@H](c1ncc[nH]1)[C@@]2(C#N)C(=O)c1c[nH]c2ccccc12 (some centres undefined) | 64.8% | 75.1% | Dose-dependent effect | 87.8% | Active | Active | Active
COc1ccc2[nH]cc(C(=O)[C@]3(C#N)[C@@H](c4ncc[nH]4)C4CSCN4[C@]34C(=O)Nc3ccc(F)cc34)c2c1 (some centres undefined) | 15.7% | 31.1% | Dose-dependent effect | 56.2% | – | – | –
CN1C[C@H](c2ncc[nH]2)[C@@](C#N)(C(=O)c2c[nH]c3ccccc23)[C@@]12C(=O)Nc1ccc(Br)cc12 | 4.4% | 9.8% | Dose-dependent effect | 34.2% | – | – | –
CN1C[C@H](c2ncc[nH]2)[C@@](C#N)(C(=O)c2c[nH]c3ccccc23)[C@@]12C(=O)Nc1ccc([N+](=O)[O-])cc12 | 8.8% | 33.4% | Dose-dependent effect | 56.6% | – | – | –
COc1ccc2[nH]cc(C(=O)[C@]3(C#N)[C@@H](c4ncc[nH]4)CN(C)[C@]34C(=O)Nc3ccccc34)c2c1 | 62.8% | 74.4% | Dose-dependent effect | 83% | – | – | –
N#C[C@@]1(C(=O)c2c[nH]c3ccccc23)[C@@H](c2ncc[nH]2)C2CSCN2[C@]12C(=O)Nc1ccc(Br)cc12 (some centres undefined) | 5.1% | 9% | Dose-dependent effect | 15.6% | – | – | –
CN1C[C@H](c2ncc[nH]2)[C@@](C#N)(C(=O)c2c[nH]c3ccccc23)[C@@]12C(=O)Nc1ccc(F)cc12 | 4.5% | 9% | Dose-dependent effect | 22.2% | – | – | –
COc1ccc2[nH]cc(C(=O)[C@]3(C#N)[C@@H](c4ncc[nH]4)C4CSCN4[C@]34C(=O)Nc3ccc(Cl)cc34)c2c1 (some centres undefined) | 55.2% | 72.1% | Dose-dependent effect | 81.8% | Active | Active | –
N#C[C@@]1(C(=O)c2c[nH]c3ccccc23)[C@@H](c2ncc[nH]2)C2CSCN2[C@]12C(=O)Nc1ccc(Cl)cc12 (some centres undefined) | 6% | 13.4% | Dose-dependent effect | 24% | – | – | –
CN1C(=O)[C@@]2(c3ccccc31)N(C)C[C@H](c1ncc[nH]1)[C@@]2(C#N)C(=O)c1c[nH]c2ccccc12 | 3.3% | 4.3% | Dose-dependent effect | 7.4% | – | – | –

Source: ChEMBL document CHEMBL3112538, “Novel spirooxindole-pyrrolidine compounds: synthesis, anticancer and molecular docking studies” (2014)
